The text below walks through data of PubChem BioAssay AID623895 (Broad Institute, 2012).

Activity calls are given as the source filed them.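 How the source made its calls: active means compounds with an ATP-loss curve whose half-maximal dose stays within twice the top dose, in every run; inconclusive means mixed run calls, weak flat effects or poor fits; inactive means the rest, including opposite-direction effects.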

This assay can be described thus: viability loss of SR-BI expressing CHO cells – cell-based, 24 h, ATP luminescence, dry powder, set 6, cytotoxicity control for SR-BI HDL uptake inhibitor project, dose response (AID 623895). The conditions noted are these: ldlA[mSR-BI] CHO cells viability, ATP luminescence, 24 h; at 35 µM (top of the series). In outline:
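Assay system: ldlA[mSR-BI] cells | Quantity: 4,000 cells per well | Buffer or medium: Ham's F12 plus 10% FCS | Incubation: 24 h compound exposure at 37 °C, luminescence read 10 min after reagent | Dosing: 8 compound concentrations | Measure: Viability IC50 from dose-response fit | Technique: ATP luminescence (Cell Titer Glo)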
For the molecule `C[C@@H]1CN([C@H](C)CO)C(=O)c2cc(NS(C)(=O)=O)ccc2O[C@H]1CN(C)S(=O)(=O)c1ccc(Cl)cc1`, the activity change, negative = cytotoxicity was -14.8% (inactive). In the case of `C[C@H]1CN([C@@H](C)CO)C(=O)c2cc(NC(=O)Cc3cn(C)c4ccccc34)ccc2O[C@H]1CN(C)S(=O)(=O)c1ccc(Cl)cc1`, the activity change, negative = cytotoxicity is -23.6% (inactive). With `Cc1noc(C)c1S(=O)(=O)N(C)C[C@H]1Oc2c(NC(=O)c3nc4ccccc4s3)cccc2C(=O)N([C@H](C)CO)C[C@H]1C`, the activity change, negative = cytotoxicity is -8.36% (inactive).

Regarding `C[C@@H]1CN([C@@H](C)CO)C(=O)Cc2cc(NS(=O)(=O)c3cn(C)cn3)ccc2O[C@H]1CN(C)Cc1ccc(Cl)c(Cl)c1`, the activity change, negative = cytotoxicity was 3.09% (inactive). Take `CC(C)NC(=O)Nc1cccc2c1O[C@@H](CN(C)Cc1ccc(C(F)(F)F)cc1)[C@@H](C)CN([C@@H](C)CO)C2=O`: the activity change, negative = cytotoxicity is -11.3% (inactive). For the molecule `C[C@@H]1CN([C@H](C)CO)C(=O)c2cc(NC(=O)Nc3ccc(C(F)(F)F)cc3)ccc2O[C@H]1CN(C)S(=O)(=O)c1ccc(Cl)cc1`, the activity change, negative = cytotoxicity is -31.8% (inactive). Consider `C[C@@H]1CN([C@@H](C)CO)C(=O)Cc2cc(NS(C)(=O)=O)ccc2O[C@@H]1CN(C)Cc1ccc(C(F)(F)F)cc1`, for which the activity change, negative = cytotoxicity was -12.8% (inactive). Take `Cc1noc(C)c1S(=O)(=O)Nc1ccc2c(c1)C(=O)N([C@H](C)CO)C[C@@H](C)[C@H](CN(C)S(=O)(=O)c1ccc(Cl)cc1)O2`: the activity change, negative = cytotoxicity was -15.6% (inactive). The result for `CC(C)NC(=O)Nc1ccc2c(c1)C(=O)N([C@H](C)CO)C[C@@H](C)[C@H](CN(C)S(=O)(=O)c1ccc(Cl)cc1)O2` reads 3.09% (inactive); that for `CO[C@@H]1CN(C)C(=O)c2ccc(NC(=O)C3CC3)cc2OC[C@@H](C)N(Cc2ccncc2)C[C@H]1C`, -2.35% (inactive); that for `Cc1noc(C)c1NC(=O)Nc1ccc2c(c1)C(=O)N([C@H](C)CO)C[C@@H](C)[C@H](CN(C)S(=O)(=O)c1ccc(Cl)cc1)O2`, -7.8% (inactive).

As to `C[C@@H]1CN([C@H](C)CO)C(=O)c2cc(NC(=O)Cc3cn(C)c4ccccc34)ccc2O[C@H]1CN(C)C(=O)Nc1ccc(F)cc1`, the activity change, negative = cytotoxicity is -16.3% (inactive). The result for `C[C@@H]1CN([C@H](C)CO)C(=O)c2cc(NC(=O)Cc3cn(C)c4ccccc34)ccc2O[C@H]1CN(C)S(=O)(=O)c1ccccc1` reads -5.11% (inactive); that for `C[C@@H]1CN([C@H](C)CO)C(=O)c2cc(NC(=O)C3CCCCC3)ccc2O[C@H]1CN(C)S(=O)(=O)c1ccc(Cl)cc1`, -30.6% (inactive); that for `C[C@@H]1CN([C@H](C)CO)C(=O)c2cc(NC(=O)CCCCCC(=O)Nc3ccccc3N)ccc2O[C@H]1CN(C)S(=O)(=O)c1ccc(Cl)cc1`, -0.144% (inactive).

For `C[C@@H]1CN([C@H](C)CO)C(=O)c2cc(NC(=O)Cc3cn(C)c4ccccc34)ccc2O[C@H]1CN(C)Cc1ccc(C(=O)Nc2ccccc2N)cc1`, the activity change, negative = cytotoxicity is -12.9% (inactive).

For `C[C@@H]1CN([C@H](C)CO)C(=O)c2cc(NC(=O)C3CCCCC3)ccc2O[C@H]1CN(C)S(=O)(=O)c1ccccc1Cl`, the activity change, negative = cytotoxicity is -18.6% (inactive).

With `C[C@@H]1CN([C@H](C)CO)C(=O)c2cc(NC(=O)Nc3ccc(F)cc3)ccc2O[C@H]1CN(C)S(=O)(=O)c1ccc(Cl)cc1`, the activity change, negative = cytotoxicity was -20.6% (inactive). The result for `CC(=O)Nc1ccc(Cl)c(C(=O)Nc2ccc(N3CCN(C(=O)OC(C)(C)C)CC3)cc2)c1` reads -29.2% (inactive); that for `CNC[C@@H]1Oc2ccc(NC(=O)Cc3cn(C)c4ccccc34)cc2C(=O)N([C@H](C)CO)C[C@H]1C`, 14.8% (inactive). For `C[C@H](C(=O)NC1CCCC1)N(C(=O)Cn1nnc(-c2ccc3c(c2)OCO3)n1)C1CCCCC1`, the activity change, negative = cytotoxicity is -16.5% (inactive).

For `C[C@@H]1CN([C@H](C)CN)C(=O)c2cc(NC(=O)Cc3cn(C)c4ccccc34)ccc2O[C@H]1CN(C)S(=O)(=O)c1ccc(Cl)cc1`, the activity change, negative = cytotoxicity was -0.334% (inactive). Regarding `COc1cc(OC)cc(C(=O)Nc2nc(-c3ccc4c(c3)CCN4C(=O)CN3CCOCC3)cs2)c1`, the activity change, negative = cytotoxicity is 3.74% (inactive). As to `C[C@@H]1CN([C@H](C)CO)C(=O)c2cc(NS(=O)(=O)c3cccs3)ccc2O[C@H]1CN(C)S(=O)(=O)c1ccc(Cl)cc1`, the activity change, negative = cytotoxicity was 1.79% (inactive).

Take `C[C@@H]1CN([C@@H](C)CO)C(=O)c2cc(NC(=O)Cc3cn(C)c4ccccc34)ccc2O[C@H]1CN(C)S(=O)(=O)c1ccc(Cl)cc1`: the activity change, negative = cytotoxicity was -25.3% (inactive). For `C[C@@H]1CN([C@@H](C)CO)C(=O)Cc2cc(NC(=O)CCCN(C)C)ccc2O[C@H]1CN(C)Cc1ccncc1` the value was 0.314% (inactive).

With `C[C@@H]1CN([C@H](C)CO)C(=O)c2cc(NC(=O)Cc3cn(C)c4ccccc34)ccc2O[C@H]1CN(C)S(=O)(=O)c1ccc(Cl)cc1`, the activity change, negative = cytotoxicity is -19.8% (inactive). For `C[C@@H]1CN([C@H](C)CO)C(=O)c2cc(NC(=O)Cc3cn(C)c4ccccc34)ccc2O[C@H]1CN(C)S(=O)(=O)c1cccs1` the value was -7.16% (inactive); for `C[C@@H]1CN([C@H](C)CO[Si](C)(C)C(C)(C)C)C(=O)c2cc(NC(=O)C3CCCCC3)ccc2O[C@H]1CN(C)C(=O)c1ccc(Cl)cc1`, -16.8% (inactive); for `C[C@@H]1CN([C@H](C)CO)C(=O)c2cc(NC(=O)Cn3cnnn3)ccc2O[C@H]1CN(C)S(=O)(=O)c1ccc(Cl)cc1`, 10.5% (inactive).

As for `C[C@@H]1CN([C@H](C)CO)C(=O)c2cc(NS(=O)(=O)c3ccccc3)ccc2O[C@H]1CN(C)S(=O)(=O)c1ccc(Cl)cc1`, the activity change, negative = cytotoxicity was -8.14% (inactive). Regarding `C[C@@H]1CN([C@H](C)CO)C(=O)c2cc(NC(=O)Cc3cn(C)c4ccccc34)ccc2O[C@H]1CN(C)C(=O)Nc1cccc2ccccc12`, the activity change, negative = cytotoxicity is -4.64% (inactive). As for `C[C@@H]1CN([C@H](C)CO)C(=O)c2cc(N(C)C)ccc2O[C@H]1CN(C)S(=O)(=O)c1ccc(Cl)cc1`, the activity change, negative = cytotoxicity was -23.7% (inactive). Turning to `COc1ccc(NC(=O)N(C)C[C@@H]2Oc3ccc(NC(=O)Cc4cn(C)c5ccccc45)cc3C(=O)N([C@H](C)CO)C[C@H]2C)cc1`, the activity change, negative = cytotoxicity is 13.1% (inactive). For `C[C@@H]1CN([C@@H](C)CO)C(=O)Cc2cc(N(C)C)ccc2O[C@@H]1CN(C)Cc1ccc(C(=O)O)cc1`, the activity change, negative = cytotoxicity is 4.97% (inactive).

Take `Cc1ccc(OCc2cc(C(=O)N3CCCC(O)C3)no2)cn1` (configuration not stated): the activity change, negative = cytotoxicity was -19.7% (inactive). Take `C[C@@H]1CN([C@H](C)CO)C(=O)c2cc(NC(=O)Cc3cn(C)c4ccccc34)ccc2O[C@H]1CN(C)C(=O)Nc1ccccc1`: the activity change, negative = cytotoxicity was -12.4% (inactive). The result for `C[C@@H]1CN([C@H](C)CO)C(=O)c2cc(NC(=O)c3ccncc3)ccc2O[C@H]1CN(C)S(=O)(=O)c1ccc(Cl)cc1` reads 4.97% (inactive); that for `C[C@@H]1CN([C@H](C)CO)C(=O)c2cc(NC(=O)Cc3cn(C)c4ccccc34)ccc2O[C@H]1CN(C)Cc1ccc2c(c1)OCO2`, -15% (inactive); that for `C[C@@H]1CN([C@H](C)CO)C(=O)c2cc(NS(=O)(=O)c3cn(C)cn3)ccc2O[C@H]1CN(C)S(=O)(=O)c1ccc(Cl)cc1`, 1.24% (inactive).

Turning to `C[C@@H]1CN([C@H](C)CO)C(=O)c2cc(NC(=O)Cc3cn(C)c4ccccc34)ccc2O[C@H]1CN(C)Cc1ccc(C(=O)O)cc1`, the activity change, negative = cytotoxicity was -1% (inactive). With `O=C(O)CC(C(=O)Nc1cccc(C(F)(F)F)c1)C1CCCO1` (configuration not stated), the activity change, negative = cytotoxicity is -9.62% (inactive). For the molecule `CO[C@H]1CN(C)C(=O)c2cc(NC(=O)c3ccccc3F)ccc2OC[C@@H](C)N(C(C)=O)C[C@@H]1C`, the activity change, negative = cytotoxicity was 1.07% (inactive). The result for `Cc1ccc(S(=O)(=O)N(C)C[C@@H]2Oc3ccc(NC(=O)Cc4cn(C)c5ccccc45)cc3C(=O)N([C@H](C)CO)C[C@H]2C)cc1` reads -12.8% (inactive); that for `C[C@@H]1CN([C@@H](C)CO)C(=O)Cc2cc(NS(=O)(=O)c3cn(C)cn3)ccc2O[C@@H]1CN(C)Cc1ccc(Cl)c(Cl)c1`, -6.37% (inactive).

Take `C[C@H](CO)N1C[C@H](C)[C@@H](CN(C)S(=O)(=O)c2ccc(Cl)cc2)Oc2ccc(NC(=O)Cc3cn(C)c4ccccc34)cc2C1=O`: the activity change, negative = cytotoxicity was -25.3% (inactive). On to `COCC(=O)N1CCc2cc(-c3csc(NC(=O)c4cc(OC)cc(OC)c4)n3)ccc21`, for which the activity change, negative = cytotoxicity is 3.3% (inactive). As to `C[C@@H]1CN([C@@H](C)CO)C(=O)c2cc(NC(=O)NC3CCCCC3)ccc2O[C@H]1CN(C)Cc1ccncc1`, the activity change, negative = cytotoxicity was 5.45% (inactive).

As for `C[C@@H]1CN([C@H](C)CO)C(=O)c2cc(NC(=O)CCN3CCOCC3)ccc2O[C@H]1CN(C)S(=O)(=O)c1ccc(Cl)cc1`, the activity change, negative = cytotoxicity is 19.5% (inactive). For `COc1ccc(S(=O)(=O)N(C)C[C@@H]2Oc3ccc(NC(=O)Cc4cn(C)c5ccccc45)cc3C(=O)N([C@H](C)CO)C[C@H]2C)cc1` the value was -20.3% (inactive); for `COc1ccc(CN(C)C[C@@H]2Oc3ccc(NC(=O)CCCN(C)C)cc3C(=O)N([C@H](C)CO)C[C@H]2C)cc1`, 12.2% (inactive). For `CO[C@H]1CN(C)C(=O)c2ccc(NC(=O)C3CCCC3)cc2OC[C@@H](C)N(C(=O)CC2CC2)C[C@@H]1C`, the activity change, negative = cytotoxicity was -11.9% (inactive).
